The source of these data is ChEMBL document CHEMBL5329211, “Selective isoxazolopyrimidine PAT1 (SLC26A6) inhibitors for therapy of intestinal disorders” (RSC Med Chem, 2023).

Broadly, the IC50 is the concentration that gives 50% inhibition.

The source made the active and inactive calls. The calls are words filed in the database; no cut-off is given here.

For experiment [1], the target named is T1, Solute carrier family 26 member 9 (Homo sapiens) (UniProt Q7LBE3).
T1 sequence (whole entry): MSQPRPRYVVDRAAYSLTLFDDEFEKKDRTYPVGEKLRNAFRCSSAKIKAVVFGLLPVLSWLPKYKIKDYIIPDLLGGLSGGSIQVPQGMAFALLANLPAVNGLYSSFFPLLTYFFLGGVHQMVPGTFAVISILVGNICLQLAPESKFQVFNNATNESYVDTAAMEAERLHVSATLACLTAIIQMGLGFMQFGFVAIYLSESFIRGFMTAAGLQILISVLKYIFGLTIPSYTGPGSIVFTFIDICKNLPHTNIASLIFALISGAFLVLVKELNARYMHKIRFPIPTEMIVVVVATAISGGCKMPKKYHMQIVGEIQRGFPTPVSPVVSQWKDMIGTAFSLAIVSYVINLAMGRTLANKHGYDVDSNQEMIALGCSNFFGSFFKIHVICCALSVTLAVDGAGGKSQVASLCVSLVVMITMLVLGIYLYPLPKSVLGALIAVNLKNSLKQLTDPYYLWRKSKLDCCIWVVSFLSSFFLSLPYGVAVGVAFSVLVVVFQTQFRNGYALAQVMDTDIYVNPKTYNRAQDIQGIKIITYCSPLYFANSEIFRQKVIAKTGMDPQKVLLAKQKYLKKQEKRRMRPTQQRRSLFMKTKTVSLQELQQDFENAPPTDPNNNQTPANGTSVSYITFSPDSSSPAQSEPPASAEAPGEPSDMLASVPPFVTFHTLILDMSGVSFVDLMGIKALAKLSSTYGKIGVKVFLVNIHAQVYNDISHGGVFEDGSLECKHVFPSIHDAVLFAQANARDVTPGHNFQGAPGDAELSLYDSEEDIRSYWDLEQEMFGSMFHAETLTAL
As to the kind of experiment: Inhibition of SLC26A9 (unknown origin) expressed in rat FRT cells coexpressing YFP halide-sensing protein assessed as iodide-chloride exchange at 25 uM incubated for 2 sec by fluorescence quenching analysis. Format: cell-based.

Experiment [2] concerns the target T2, Anoctamin-1 (Homo sapiens) (UniProt Q5XXA6).
T2 sequence (whole entry): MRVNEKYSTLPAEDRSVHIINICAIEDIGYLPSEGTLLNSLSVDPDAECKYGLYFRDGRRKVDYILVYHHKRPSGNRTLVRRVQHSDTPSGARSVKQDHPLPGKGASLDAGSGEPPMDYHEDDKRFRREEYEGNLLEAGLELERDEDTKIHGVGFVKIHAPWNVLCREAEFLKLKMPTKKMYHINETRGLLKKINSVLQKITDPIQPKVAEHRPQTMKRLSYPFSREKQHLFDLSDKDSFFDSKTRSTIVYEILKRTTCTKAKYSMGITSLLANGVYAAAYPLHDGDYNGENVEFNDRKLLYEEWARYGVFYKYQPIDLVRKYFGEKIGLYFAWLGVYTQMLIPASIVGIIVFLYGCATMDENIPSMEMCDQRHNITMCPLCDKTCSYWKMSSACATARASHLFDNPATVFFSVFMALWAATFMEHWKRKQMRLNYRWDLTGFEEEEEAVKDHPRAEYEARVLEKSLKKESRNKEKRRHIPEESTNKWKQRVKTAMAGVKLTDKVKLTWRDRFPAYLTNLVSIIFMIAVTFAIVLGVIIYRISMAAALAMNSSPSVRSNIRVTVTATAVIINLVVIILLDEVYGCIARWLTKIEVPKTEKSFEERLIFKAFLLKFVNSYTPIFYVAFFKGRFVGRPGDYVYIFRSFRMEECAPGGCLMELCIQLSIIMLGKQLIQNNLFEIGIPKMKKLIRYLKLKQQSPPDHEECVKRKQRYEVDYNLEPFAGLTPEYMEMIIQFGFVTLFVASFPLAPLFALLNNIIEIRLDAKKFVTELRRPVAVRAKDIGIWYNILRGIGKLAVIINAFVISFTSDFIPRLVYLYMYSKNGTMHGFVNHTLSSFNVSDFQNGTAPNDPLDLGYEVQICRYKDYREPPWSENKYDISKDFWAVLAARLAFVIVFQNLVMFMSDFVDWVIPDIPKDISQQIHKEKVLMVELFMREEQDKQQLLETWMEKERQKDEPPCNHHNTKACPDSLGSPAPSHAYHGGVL
As to the kind of experiment: Inhibition of TMEM16A (unknown origin).

In experiment [3] the test system is Mus musculus. As to the kind of experiment: In vivo inhibition of PAT1 in intestinal closed-loop CD-1 mouse model assessed as reduction in loop fluid volume in ileum measured for 30 mins. Type of experiment: functional, organism-based. A digest of the protocol:
(§1)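 Mice (wild-type CD1 or homozygous F508del CF, 10-16 wk, both sexes) fasted 24 h with free access to 5% dextrose water. Under isoflurane at 36-38 °C, 2-3 ileal loops (2-3 cm) were tied off and injected with 100 µL PBS pH 7.4 containing 30 µM inhibitor, 10 µM tenapanor or 0.1% DMSO vehicle. Loops removed at 0 or 30 min in separate mice; length and weight measured for fluid absorption. One-way ANOVA with Newman-Keuls.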

Experiment [4] has as its system Mus musculus. The experiment in a line: In vivo inhibition of PAT1 in intestinal closed-loop CD-1 mouse model harboring CFTR delF508/delF508 mutant assessed as reduction in loop weight/length ratio in ileum measured for 30 mins. Format: functional, organism-based. The gist of the method:
as §1

Experiment [5] in a line: In vivo inhibition of PAT1 in intestinal closed-loop CD-1 mouse model harboring CFTR delF508/delF508 mutant assessed as reduction in loop fluid volume in ileum measured for 30 mins. Format: functional. The conditions noted are these: 0.5 h. The gist of the method:
as §1

Experiment [6] has as its target Solute carrier family 26 member 6 (Mus musculus) (UniProt Q8CIW6). As to the kind of experiment: Inhibition of SLC26A6 (unknown origin) expressed in rat FRT cells coexpressing YFP halide-sensing protein assessed as iodide-chloride exchange incubated for 2 sec by fluorescence quenching analysis.

Chain of Solute carrier family 26 member 6 (Mus musculus) (Q8CIW6 whole entry, looked up): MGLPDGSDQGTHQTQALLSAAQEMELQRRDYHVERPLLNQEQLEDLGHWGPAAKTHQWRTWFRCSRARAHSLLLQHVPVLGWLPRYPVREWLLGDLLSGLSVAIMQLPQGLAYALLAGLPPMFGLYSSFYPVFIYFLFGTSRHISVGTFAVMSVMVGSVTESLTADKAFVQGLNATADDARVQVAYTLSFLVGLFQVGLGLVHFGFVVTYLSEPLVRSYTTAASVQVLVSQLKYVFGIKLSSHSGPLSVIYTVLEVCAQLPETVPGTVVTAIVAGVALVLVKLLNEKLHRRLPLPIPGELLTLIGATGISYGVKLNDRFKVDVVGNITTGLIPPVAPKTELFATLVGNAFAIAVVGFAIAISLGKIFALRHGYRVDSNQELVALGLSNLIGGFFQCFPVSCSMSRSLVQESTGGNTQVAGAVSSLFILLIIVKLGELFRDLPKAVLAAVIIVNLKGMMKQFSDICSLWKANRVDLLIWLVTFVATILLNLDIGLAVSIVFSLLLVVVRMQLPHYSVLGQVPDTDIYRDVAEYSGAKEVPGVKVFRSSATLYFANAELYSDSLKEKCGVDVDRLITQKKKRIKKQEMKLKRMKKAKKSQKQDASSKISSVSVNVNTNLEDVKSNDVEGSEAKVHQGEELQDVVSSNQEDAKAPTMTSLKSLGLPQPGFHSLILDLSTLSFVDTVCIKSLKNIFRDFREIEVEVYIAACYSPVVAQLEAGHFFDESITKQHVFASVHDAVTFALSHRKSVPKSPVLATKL

As to `CCOC(=O)c1nc(N(C)Cc2ccccc2)c2c(C)noc2n1`, the inhibition entry in experiment [1] and in experiment [2] was “inactive” throughout. The inhibition result in the experiment on Mus musculus [3] and in the experiment with Mus musculus [4] was “Active” throughout. Further, the “inhibition (INH)” value in experiment [5] was more than 90%. Besides, the IC50 in experiment [6] amounted to 1000 nM.
